According to article PMC4431436 (Oncology Reports, 2015):
Entries after “also recorded” stand apart in the source; their conditions may differ. Where two headings read alike, the source gives them in different places.

Key:
[1] = system: murine B16F10 melanoma; assay: lung metastasis in the murine B16F10 melanoma prevention model; type: in vivo, B6D2F1 hybrid female mice; settings: for total tumor colony number on lung surface: Veh 90±5, mean ± SEM
Method in brief: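 6-week-old B6D2F1 females got 1.5×10⁵ B16F10 cells (cultured in DMEM/10% FBS) by i.v. tail vein. Necropsy ~2 weeks. Surface colonies counted across five lung regions; formalin-fixed frontal H&E sections for tumor area. Mean ± SEM; ANOVA/Tukey or t-test; Fisher's PLSD for area.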

[2] = biological target: purified human αvβ3 integrin (Homo sapiens, UniProt P05106+P06756); assay: 3H-MK-0429 binding assay with purified receptor
[3] = biological target: purified murine αvβ3 integrin (Mus musculus, UniProt O54890+P43406); assay: 3H-MK-0429 binding assay with purified receptor
[4] = biological target: T1, purified rat αvβ3 integrin (Rattus norvegicus, UniProt F1LZX9+Q8R2H2); assay: 3H-MK-0429 binding assay with purified receptor
T1 sequence (F1LZX9 31-1043): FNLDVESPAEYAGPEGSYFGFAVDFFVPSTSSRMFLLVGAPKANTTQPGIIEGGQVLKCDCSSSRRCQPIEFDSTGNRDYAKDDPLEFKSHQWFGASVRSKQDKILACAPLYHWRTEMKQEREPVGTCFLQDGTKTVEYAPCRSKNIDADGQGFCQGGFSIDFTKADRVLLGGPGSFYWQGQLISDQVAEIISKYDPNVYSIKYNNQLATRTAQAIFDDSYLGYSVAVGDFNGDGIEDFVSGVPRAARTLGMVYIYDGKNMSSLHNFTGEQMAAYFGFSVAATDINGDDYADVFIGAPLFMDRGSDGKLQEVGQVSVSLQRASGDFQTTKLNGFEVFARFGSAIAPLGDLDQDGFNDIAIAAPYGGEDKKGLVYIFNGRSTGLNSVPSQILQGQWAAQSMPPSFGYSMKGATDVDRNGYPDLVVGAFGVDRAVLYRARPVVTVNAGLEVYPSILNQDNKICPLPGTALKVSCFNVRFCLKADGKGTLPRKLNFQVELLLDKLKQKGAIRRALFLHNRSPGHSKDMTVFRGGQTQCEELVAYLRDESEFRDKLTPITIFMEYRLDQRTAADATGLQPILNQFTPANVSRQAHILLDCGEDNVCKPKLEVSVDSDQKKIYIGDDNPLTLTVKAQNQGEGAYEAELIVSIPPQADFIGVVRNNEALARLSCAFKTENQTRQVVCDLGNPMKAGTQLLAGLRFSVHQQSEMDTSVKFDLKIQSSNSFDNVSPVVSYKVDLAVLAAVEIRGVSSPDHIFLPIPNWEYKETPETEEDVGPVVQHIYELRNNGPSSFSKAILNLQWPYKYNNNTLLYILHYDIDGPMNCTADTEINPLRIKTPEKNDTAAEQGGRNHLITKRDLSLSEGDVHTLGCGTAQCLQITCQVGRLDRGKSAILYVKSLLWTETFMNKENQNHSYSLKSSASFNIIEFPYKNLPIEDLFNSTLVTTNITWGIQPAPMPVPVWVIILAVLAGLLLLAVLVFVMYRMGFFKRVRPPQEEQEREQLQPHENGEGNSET
T1 sequence (Q8R2H2 26-787): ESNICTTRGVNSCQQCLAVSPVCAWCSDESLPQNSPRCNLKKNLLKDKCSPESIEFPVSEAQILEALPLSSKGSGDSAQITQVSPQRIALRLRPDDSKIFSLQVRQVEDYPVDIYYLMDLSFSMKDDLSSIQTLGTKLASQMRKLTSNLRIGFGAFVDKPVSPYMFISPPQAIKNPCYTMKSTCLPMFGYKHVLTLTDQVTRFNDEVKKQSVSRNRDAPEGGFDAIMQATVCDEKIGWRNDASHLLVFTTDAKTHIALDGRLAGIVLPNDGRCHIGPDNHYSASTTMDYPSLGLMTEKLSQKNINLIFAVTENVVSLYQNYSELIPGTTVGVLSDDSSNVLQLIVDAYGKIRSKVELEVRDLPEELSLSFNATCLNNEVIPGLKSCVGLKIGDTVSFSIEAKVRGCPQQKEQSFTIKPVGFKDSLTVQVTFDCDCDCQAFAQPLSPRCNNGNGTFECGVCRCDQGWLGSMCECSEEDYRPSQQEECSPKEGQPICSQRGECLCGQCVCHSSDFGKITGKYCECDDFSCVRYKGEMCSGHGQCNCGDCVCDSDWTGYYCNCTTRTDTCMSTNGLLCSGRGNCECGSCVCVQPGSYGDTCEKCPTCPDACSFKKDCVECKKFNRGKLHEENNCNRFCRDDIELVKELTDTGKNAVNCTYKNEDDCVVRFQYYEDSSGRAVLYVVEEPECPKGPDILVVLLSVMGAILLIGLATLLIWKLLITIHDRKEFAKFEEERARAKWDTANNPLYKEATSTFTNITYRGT

[5] = biological target: human integrin αvβ3 (Homo sapiens, UniProt P05106+P06756); assay: cell adhesion assay, HeK293-αvβ3 cells to vitronectin; type: cell-based
Method in brief: (§1)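 Stably transfected HEK293 cells overexpressing a human integrin, 25×10³ cells/well, attached for 2 h at 37°C in a humidified incubator, with or without increasing concentrations of test compound. Wells were coated with vitronectin (αvβ3, αvβ5), fibrinogen (αIIbβ3) or fibronectin (α5β1). Non-attached cells were washed off. Attached cells were quantified by colorimetric hexosaminidase activity against a per-line standard curve; mean of triplicates.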

[6] = system: human integrin αvβ5; assay: cell adhesion assay, HeK293 overexpressing αvβ5 to vitronectin; type: cell-based; settings: relative to αvβ3-mediated adhesion
Method in brief: as §1

[7] = system: human integrin αIIbβ3; assay: cell adhesion assay, HeK293 overexpressing αIIbβ3 to fibrinogen; type: cell-based; settings: relative to αvβ3-mediated adhesion
Method in brief: as §1

[8] = system: human integrin α5β1; assay: cell adhesion assay, HeK293 overexpressing α5β1 to fibronectin; type: cell-based; settings: relative to αvβ3-mediated adhesion
Method in brief: as §1

[9] = body weight of mice injected with B16F10 melanoma; type: in vivo, B6D2F1 hybrid female mice; settings: 100 and 300 mg/kg, p.o., b.i.d., over the study duration
[10] = system: B16F10-luc melanoma cells; assay: bioluminescent imaging of de novo lung metastasis, B16F10-luc melanoma model; type: in vivo, (nu/nu) female mice
Method in brief: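 8-week-old nu/nu females got 2.5×10⁵ G418-selected luciferase-expressing B16F10 cells i.v. From day 1, saline or test compound 300 mg/kg p.o. b.i.d. for two weeks; n=10/group. Imaged on days 0, 3, 8, 11 and 15 under 2.5% isoflurane after D-luciferin 90 mg/kg i.p. Total flux (photons/s) taken in head, lung and abdomen ROIs, dorsal and ventral. Then ex vivo lung imaging and surface colony counts. Mean ± SEM.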

[11] = system: osteoclastic bone resorption; settings: read-out: IC50, inhibition of osteoclastic bone resorption; in vitro; cited from earlier work
[12] = ovariectomized rats; cited from earlier work
[13] = ovariectomized monkeys; cited from earlier work
[14] = cited from earlier work
[15] = cited from earlier work; remark: listed apart in the source
[16] = approximately; cited from earlier work
[17] = system: metastatic melanoma; settings: intravenously twice weekly; stage IV or unresectable stage III; cited from earlier work
[18] = system: metastatic melanoma; settings: 8 mg/kg once weekly, i.v.; stage IV metastatic melanoma; cited from earlier work
[19] = 300 mg/kg, p.o., b.i.d., day 11

Sequence of human integrin αvβ3 (P06756 891-1048): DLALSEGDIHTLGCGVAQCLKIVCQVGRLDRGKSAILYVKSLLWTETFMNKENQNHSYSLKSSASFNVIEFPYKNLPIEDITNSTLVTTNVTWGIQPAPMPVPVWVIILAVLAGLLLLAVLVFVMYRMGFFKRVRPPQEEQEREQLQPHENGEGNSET
Sequence of human integrin αvβ3 (P05106 27-788): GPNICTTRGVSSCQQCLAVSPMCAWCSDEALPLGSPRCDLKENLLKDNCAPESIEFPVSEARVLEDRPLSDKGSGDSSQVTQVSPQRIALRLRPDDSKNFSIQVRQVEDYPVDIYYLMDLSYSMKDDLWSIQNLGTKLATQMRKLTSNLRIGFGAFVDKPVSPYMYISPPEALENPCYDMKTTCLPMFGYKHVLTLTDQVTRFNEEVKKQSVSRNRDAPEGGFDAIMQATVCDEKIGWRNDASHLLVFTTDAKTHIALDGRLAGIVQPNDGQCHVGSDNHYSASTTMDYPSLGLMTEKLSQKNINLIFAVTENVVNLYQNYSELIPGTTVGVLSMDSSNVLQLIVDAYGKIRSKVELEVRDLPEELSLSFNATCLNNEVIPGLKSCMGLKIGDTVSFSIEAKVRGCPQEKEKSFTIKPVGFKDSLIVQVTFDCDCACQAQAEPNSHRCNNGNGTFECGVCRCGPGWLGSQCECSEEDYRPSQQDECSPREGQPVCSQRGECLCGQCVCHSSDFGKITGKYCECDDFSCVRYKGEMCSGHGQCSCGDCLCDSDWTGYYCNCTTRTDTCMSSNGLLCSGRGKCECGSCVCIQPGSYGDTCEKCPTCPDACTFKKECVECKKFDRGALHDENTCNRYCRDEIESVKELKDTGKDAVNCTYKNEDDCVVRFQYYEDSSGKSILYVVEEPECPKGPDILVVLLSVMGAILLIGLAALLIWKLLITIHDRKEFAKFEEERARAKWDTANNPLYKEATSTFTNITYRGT
Sequence of human integrin αvβ3 (P06756 31-889): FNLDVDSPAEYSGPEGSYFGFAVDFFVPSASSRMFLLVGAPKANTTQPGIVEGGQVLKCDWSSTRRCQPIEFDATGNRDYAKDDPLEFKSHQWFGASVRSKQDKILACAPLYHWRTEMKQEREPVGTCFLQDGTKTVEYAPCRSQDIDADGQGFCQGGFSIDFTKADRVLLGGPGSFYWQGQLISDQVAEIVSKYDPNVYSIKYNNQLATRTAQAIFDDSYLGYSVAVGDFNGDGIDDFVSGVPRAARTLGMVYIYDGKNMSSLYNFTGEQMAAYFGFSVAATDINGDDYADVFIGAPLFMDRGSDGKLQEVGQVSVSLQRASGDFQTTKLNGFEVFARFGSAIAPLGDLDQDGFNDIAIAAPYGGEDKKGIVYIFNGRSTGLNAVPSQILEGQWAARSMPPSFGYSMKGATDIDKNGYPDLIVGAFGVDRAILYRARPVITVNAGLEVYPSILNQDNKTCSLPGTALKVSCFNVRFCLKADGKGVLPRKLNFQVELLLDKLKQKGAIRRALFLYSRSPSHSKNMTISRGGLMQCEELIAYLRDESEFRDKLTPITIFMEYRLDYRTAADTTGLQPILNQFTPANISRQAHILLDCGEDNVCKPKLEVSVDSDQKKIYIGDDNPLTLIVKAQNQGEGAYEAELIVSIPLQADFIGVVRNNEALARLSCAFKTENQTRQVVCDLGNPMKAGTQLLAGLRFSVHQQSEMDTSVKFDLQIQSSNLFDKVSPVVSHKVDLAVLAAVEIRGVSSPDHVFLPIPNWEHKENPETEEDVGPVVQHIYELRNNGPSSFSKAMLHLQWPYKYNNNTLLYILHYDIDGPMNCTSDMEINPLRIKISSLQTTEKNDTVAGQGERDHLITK
Sequence of purified murine αvβ3 integrin (P43406 31-885): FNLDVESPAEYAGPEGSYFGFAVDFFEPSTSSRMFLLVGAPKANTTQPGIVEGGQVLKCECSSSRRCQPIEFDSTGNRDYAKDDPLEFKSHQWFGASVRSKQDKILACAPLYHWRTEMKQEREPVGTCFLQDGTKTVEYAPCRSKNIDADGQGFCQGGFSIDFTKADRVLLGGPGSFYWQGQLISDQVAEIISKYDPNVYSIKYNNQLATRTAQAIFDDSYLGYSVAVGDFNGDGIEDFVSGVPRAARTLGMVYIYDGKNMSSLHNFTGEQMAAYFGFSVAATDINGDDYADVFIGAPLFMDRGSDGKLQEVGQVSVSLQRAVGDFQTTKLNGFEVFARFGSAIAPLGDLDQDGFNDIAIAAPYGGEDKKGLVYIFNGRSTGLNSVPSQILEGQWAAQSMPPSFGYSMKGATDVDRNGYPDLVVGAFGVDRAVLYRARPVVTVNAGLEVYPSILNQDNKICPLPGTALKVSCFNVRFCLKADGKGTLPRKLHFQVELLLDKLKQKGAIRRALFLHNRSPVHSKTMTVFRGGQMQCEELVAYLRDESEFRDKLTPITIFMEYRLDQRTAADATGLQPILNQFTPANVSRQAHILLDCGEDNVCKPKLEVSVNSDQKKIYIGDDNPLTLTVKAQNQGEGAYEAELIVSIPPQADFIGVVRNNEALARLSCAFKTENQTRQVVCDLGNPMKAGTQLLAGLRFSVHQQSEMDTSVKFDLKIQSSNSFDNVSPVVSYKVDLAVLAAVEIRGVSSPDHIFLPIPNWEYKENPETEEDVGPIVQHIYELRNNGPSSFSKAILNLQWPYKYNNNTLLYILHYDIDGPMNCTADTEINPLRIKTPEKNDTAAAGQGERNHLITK
Sequence of purified murine αvβ3 integrin (P43406 887-1044): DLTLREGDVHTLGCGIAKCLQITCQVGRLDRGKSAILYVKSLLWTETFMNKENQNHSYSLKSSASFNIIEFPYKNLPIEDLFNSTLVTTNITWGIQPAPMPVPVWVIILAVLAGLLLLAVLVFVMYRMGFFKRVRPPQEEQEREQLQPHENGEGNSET
Sequence of purified murine αvβ3 integrin (O54890 26-787): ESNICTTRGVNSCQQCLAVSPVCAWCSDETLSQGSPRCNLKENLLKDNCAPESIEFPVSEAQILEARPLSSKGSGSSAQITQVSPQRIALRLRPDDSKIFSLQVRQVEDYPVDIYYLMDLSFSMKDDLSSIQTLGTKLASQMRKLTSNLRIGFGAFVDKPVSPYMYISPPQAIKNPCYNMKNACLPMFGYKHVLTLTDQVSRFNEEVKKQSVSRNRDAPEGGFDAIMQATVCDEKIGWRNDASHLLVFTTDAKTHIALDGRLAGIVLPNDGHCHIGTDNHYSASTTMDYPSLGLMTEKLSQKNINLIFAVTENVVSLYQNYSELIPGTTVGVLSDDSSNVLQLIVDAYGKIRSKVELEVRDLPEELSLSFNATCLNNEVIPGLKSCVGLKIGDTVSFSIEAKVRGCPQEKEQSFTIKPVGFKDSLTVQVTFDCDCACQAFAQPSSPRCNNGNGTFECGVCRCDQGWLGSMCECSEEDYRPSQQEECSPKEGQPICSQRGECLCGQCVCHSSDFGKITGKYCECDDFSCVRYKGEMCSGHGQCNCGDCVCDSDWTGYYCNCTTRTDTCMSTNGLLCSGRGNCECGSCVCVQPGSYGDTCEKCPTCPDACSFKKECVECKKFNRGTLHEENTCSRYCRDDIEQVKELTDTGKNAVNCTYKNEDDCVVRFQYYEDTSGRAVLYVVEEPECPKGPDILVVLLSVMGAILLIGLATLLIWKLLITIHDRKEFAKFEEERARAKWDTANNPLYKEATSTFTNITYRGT
Sequence of purified human αvβ3 integrin (P05106 27-788): as the sequence (P05106 27-788) above
Sequence of purified human αvβ3 integrin (P06756 31-889): as the sequence (P06756 31-889) above
Sequence of purified human αvβ3 integrin (P06756 891-1048): as the sequence (P06756 891-1048) above

**Q.** Which “reduction of tumor colony number vs vehicle” value ([1]; 300 mg/kg, i.p., q.d.) does the source give for `O=P1(N(CCCl)CCCl)NCCCO1` (stereo not drawn) [Cyclophosphamide, cyclophosphamide, reference compound] here?
**A.** 99%

**Q.** For `COc1ccc([C@H](CC(=O)O)N2CCN(CCCc3ccc4c(n3)NCCC4)C2=O)cn1` [MK-0429, 3(S)-(6-methoxypyridin-3-yl)-3-[2-oxo-3-[3-(5,6,7,8-tetrahydro-[1,8]-naphthyridin-2-yl)propyl]imidazolidin-1-yl] propionic acid], which Kd [2] is on record?
**A.** 0.33 ± 0.04 nM

**Q.** What about the Kd [3] of the same molecule?
**A.** 0.56 ± 0.07 nM

**Q.** And the Kd [4]?
**A.** 1.23 ± 0.11 nM

**Q.** And the IC50 [5]?
**A.** 0.58 ± 0.3 nM

**Q.** And the “fold less potent in blocking adhesion of HeK293-αvβ5 to vitronectin” value [6]?
**A.** ~ 100 fold

**Q.** What about the “fold less active in blocking adhesion mediated by αIIbβ3 to fibrinogen” value [7] of the same molecule?
**A.** > 1,000 fold

**Q.** And the “fold less active in blocking adhesion mediated by α5β1 to fibronectin” value [8]?
**A.** > 1,000 fold

**Q.** What about the “effect on body weight” value [9] of the same molecule?
**A.** no significant weight loss

**Q.** And the “reduction of tumor colony number vs vehicle” value ([1]; 100 mg/kg, p.o., b.i.d.)?
**A.** 64%

**Q.** And the “total tumor colony number on lung surface” value ([1]; 100 mg/kg, p.o., b.i.d.)?
**A.** 33±6

**Q.** What about the “total tumor area in lung sections (H&E)” value ([1]; 300 mg/kg, b.i.d., Veh 11.1±0.4, n=5/group) of the same molecule?
**A.** 5.0±0.7 mm^2

**Q.** And the “reduction of tumor colony number vs vehicle” value ([1]; 300 mg/kg, p.o., b.i.d.)?
**A.** 57%

**Q.** And the “total tumor colony number on lung surface” value ([1]; 300 mg/kg, p.o., b.i.d.)?
**A.** 39±9

**Q.** And the “reduction of melanoma colonies in all lung regions” value ([1]; 100 and 300 mg/kg, p.o., b.i.d., five lung regions)?
**A.** 53–68%

**Q.** And the “reduction of visible metastatic colonies counted on the ex vivo lung surface” value ([10]; 300 mg/kg twice daily for two weeks, p<0.05 vs. Veh)?
**A.** 32%

**Q.** And the “decrease of metastasis in the lungs, ex vivo bioluminescence, vs vehicle” value ([10]; 300 mg/kg, p.o., b.i.d.)?
**A.** ~ 40%

**Q.** What about the “ex vivo lung tumor burden (bioluminescence)” value ([10]; 300 mg/kg, p.o., b.i.d., Veh 118.1±27.1, not statistically significant) of the same molecule?
**A.** 69.9±5.9 ×10^5 photons/sec

**Q.** What about the “reduction of melanoma burden in the ventral lung (bioluminescence) vs vehicle” value ([10]; 300 mg/kg, p.o., b.i.d., day 8) of the same molecule?
**A.** 38%

**Q.** What about the “reduction of tumor metastases in the dorsal lung (bioluminescence) vs vehicle” value (“reduction of tumor metastases” for short) ([10]; 300 mg/kg, p.o., b.i.d., day 8) of the same molecule?
**A.** 15%

**Q.** What about the “reduction of melanoma burden in the ventral lung (bioluminescence) vs vehicle” value [10, 19] of the same molecule?
**A.** 37%

**Q.** And the “reduction of tumor metastases” value [10, 19]?
**A.** 54%

**Q.** What about the “reduction of tumor metastases” value ([10]; 300 mg/kg, p.o., b.i.d., day 15, p=0.0561 vs. Veh) of the same molecule?
**A.** 38%

**Q.** And the IC50 [11]?
**A.** 12.2 ± 4.5 nM

**Q.** And the bone mass [12]?
**A.** increases bone mass

**Q.** And the bone turnover [12]?
**A.** significantly reduces bone turnover

**Q.** And the bone mass [13]?
**A.** increases bone mass

**Q.** And the bone turnover [13]?
**A.** significantly reduces bone turnover

**Q.** And the “bone mineral density at the spine and hip compared to placebo” value ([14]; 100 or 400 mg once daily, or 200 mg twice daily for 12 months)?
**A.** significant increase

**Q.** And the tolerability ([14]; postmenopausal women with osteoporosis)?
**A.** well tolerated and without serious adverse events

**Q.** What about the “bone resorption marker urinary N-telopeptide” value ([15]; 200 and 1,600 mg orally, twice daily for four weeks) of the same molecule?
**A.** significantly decreased

**Q.** What about the tolerability ([15]; up to 1,600 mg twice daily for four weeks) of the same molecule?
**A.** well tolerated at this high dose; also recorded: well tolerated and without serious adverse events

**Q.** For Cilengitide [reference compound], which half-life [16] is on record?
**A.** 2 to 4 h

**Q.** And the “clinical efficacy as single-agent therapy for advanced melanoma” value [17]?
**A.** minimal clinical efficacy

B1: etaracizumab: monoclonal antibody against αvβ3 (antibody, chains of the INN, looked up, V domains shown)
VH: QVQLVESGGGVVQPGRSLRLSCAASGFTFSSYDMSWVRQAPGKGLEWVAKVSSGGGSTYYLDTVQGRFTISRDNSKNTLYLQMNSLRAEDTAVYYCARHLHGSFASWGQGTTVTVSS
VL: EIVLTQSPATLSLSPGERATLSCQASQSISNFLHWYQQRPGQAPRLLIRYRSQSISGIPARFSGSGSGTDFTLTISSLEPEDFAVYYCQQSGSWPLTFGGGTKVEIK
**Q.** With B1 as the molecule, how does the half-life [16] read?
**A.** a few days

**Q.** And the “median survival rate, alone vs in combination with dacarbazine” value [18]?
**A.** not different
